Test results published in ChEMBL document CHEMBL1921795, “Discovery, synthesis, and structure-activity relationship development of a series of N-4-(2,5-dioxopyrrolidin-1-yl)phenylpicolinamides (VU0400195, ML182): characterization of a novel positive allosteric modulator of the metabotropic glutamate receptor 4 (mGlu(4)) with oral efficacy in an …” (J Med Chem, 2011).
Active and inactive are the calls of the source.

How the values were obtained:
[1] = system: Rattus norvegicus; experiment: Oral bioavailability in Sprague-Dawley rat at 10 mg/kg by LC/MS analysis; type: ADME, organism-based; conditions: in vivo
[2] = system: Rattus norvegicus; experiment: AUC (0 to 24 hrs) in Sprague-Dawley rat at 1 mg/kg, iv by LC/MS analysis; type: ADME, organism-based, Plasma; parameters: time < 24 hr, dose 1 mg/kg, route intravenous; conditions: in vivo
How it was run: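 Male Sprague-Dawley rats (n=2, 250-300 g) with carotid artery and jugular vein catheters, acclimated about one week, fed ad libitum. Dose given through the jugular catheter in 20% DMSO/80% saline at 1 mL/kg. Carotid blood drawn pre-dose and at 2, 7, 15, 30 min and 1, 2, 4, 7, 24 h into chilled EDTA tubes. Plasma measured by LC/MS/MS; parameters from noncompartmental analysis of individual profiles.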

[3] = system: Rattus norvegicus; experiment: Volume of distribution at steady state in Sprague-Dawley rat at 1 mg/kg, iv by LC/MS analysis; type: ADME, organism-based; parameters: dose 1 mg/kg, route intravenous; conditions: in vivo
How it was run: (§1)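 Male Sprague-Dawley rats (n=2, 250-300 g), carotid and jugular cannulated; 1 mg/kg iv via jugular catheter in 20% DMSO/80% saline. Arterial blood from pre-dose to 24 h, EDTA plasma analysed by LC/MS/MS; noncompartmental analysis of individual profiles.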

[4] = system: Rattus norvegicus; experiment: AUC (0 to 24 hrs) in Sprague-Dawley rat at 10 mg/kg, po by LC/MS analysis; type: ADME, organism-based, Plasma; parameters: time < 24 hr, dose 10 mg/kg, route oral; conditions: in vivo
[5] = system: Rattus norvegicus; experiment: Cmax in Sprague-Dawley rat at 10 mg/kg, po by LC/MS analysis; type: ADME, organism-based; parameters: dose 10 mg/kg, route oral; conditions: in vivo
[6] = system: Rattus norvegicus; experiment: Half life in Sprague-Dawley rat at 1 mg/kg, iv by LC/MS analysis; type: ADME, organism-based; parameters: dose 1 mg/kg, route intravenous; conditions: in vivo; how it was run: as §1
[7] = biological target: Cytochrome P450 2D6 (Homo sapiens, UniProt P10635); experiment: Inhibition of CYP2D6 in human liver microsomes using […] as substrate; type: ADME, Microsome
How it was run: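 Pooled human liver microsomes (0.1 mg/mL) with probe cocktail (phenacetin 10 µM, diclofenac 5 µM, dextromethorphan 5 µM, midazolam 2 µM) in 0.1 M phosphate pH 7.4; compound 100 nM–30 µM in duplicate, 15 min preincubation at 37 °C, then 1 mM NADPH for 8 min. LC/MS/MS of metabolite formation; IC50 derived.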

[8] = Intrinsic clearance in rat hepatic microsomes at 1 uM by LC/MS/MS analysis; type: ADME, Microsome; conditions: rat liver microsomes
[9] = system: Plasma; experiment: Fraction unbound in human plasma; type: ADME, cell-free
[10] = system: Brain; experiment: Fraction unbound in rat brain homogenate by equilibrium dialysis; type: ADME, tissue-based
[11] = system: Plasma; experiment: Fraction unbound in rat plasma by equilibrium dialysis; type: ADME, cell-free
How it was run: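 Rat plasma spiked with compound, equilibrium dialysis against 25 mM phosphate buffer pH 7.4 for 4 h at 37 °C with shaking; both chambers matrix-matched, acetonitrile-extracted and quantified by LC/MS/MS; triplicate.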

[12] = Intrinsic clearance in human hepatic microsomes; type: ADME, Microsome; conditions: human liver microsomes
[13] = biological target: Cytochrome P450 2C19 (Homo sapiens, UniProt P33261); experiment: Inhibition of CYP2C19 in human liver microsomes using S-mephenytoin as substrate; type: ADME, Microsome
[14] = biological target: Cytochrome P450 3A4 (Homo sapiens, UniProt P08684); experiment: Inhibition of CYP3A4 in human liver microsomes using […] as substrate; type: ADME, Microsome
[15] = biological target: Cytochrome P450 2C9 (Homo sapiens, UniProt P11712); experiment: Inhibition of CYP2C9 in human liver microsomes using diclofenac as substrate
[16] = biological target: T1, Cytochrome P450 1A2 (Homo sapiens, UniProt P05177); experiment: Inhibition of CYP1A2 in human liver microsomes using phenacetin as substrate
T1 sequence (P05177 whole entry): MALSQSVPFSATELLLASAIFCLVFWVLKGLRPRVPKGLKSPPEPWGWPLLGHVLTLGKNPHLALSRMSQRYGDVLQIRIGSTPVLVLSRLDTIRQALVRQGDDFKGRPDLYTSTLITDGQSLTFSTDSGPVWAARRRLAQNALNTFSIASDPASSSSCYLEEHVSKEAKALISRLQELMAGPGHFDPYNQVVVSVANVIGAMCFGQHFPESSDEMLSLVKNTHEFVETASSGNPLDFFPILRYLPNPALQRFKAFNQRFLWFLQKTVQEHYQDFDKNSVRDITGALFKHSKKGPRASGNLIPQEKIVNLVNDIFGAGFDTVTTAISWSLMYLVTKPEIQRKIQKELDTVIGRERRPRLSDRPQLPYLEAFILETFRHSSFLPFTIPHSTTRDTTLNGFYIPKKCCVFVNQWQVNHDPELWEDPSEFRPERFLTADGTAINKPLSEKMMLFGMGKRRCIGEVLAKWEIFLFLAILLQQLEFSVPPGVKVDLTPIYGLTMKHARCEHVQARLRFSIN

[17] = system: Rattus norvegicus; experiment: Reversal of haloperidol-induced catalepsy in Sprague-Dawley rat at 56.6 mg/kg, po administered 60 mins after haloperidol-challenge measured after 30 mins; type: functional, organism-based; parameters: dose 56.6 mg/kg
How it was run: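 Male Sprague-Dawley rats (275–300 g). Haloperidol 0.75 mg/kg i.p. (in 8.5% lactic acid, pH 6) given 60 min before oral compound (0.1–56.6 mg/kg) or vehicle (10% Tween 80). Catalepsy tested 30 min later: forepaws placed on a horizontal bar 6 cm high; latency to remove paws timed, 30 s cutoff.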

[18] = biological target: T2, Metabotropic glutamate receptor 4 (Homo sapiens, UniProt Q14833); experiment: Positive allosteric modulation of human mGlu4 receptor expressed in CHO cells coexpressing Gqi5 assessed as potentiation of glutamate-induced calcium mobilization relative to (-)-PHCCC; type: functional, cell-based
How it was run: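 CHO cells stably expressing human mGlu4 with chimeric Gqi5, plated overnight, loaded 45 min at 37 °C with 1 µM Fluo-4 AM. Compound (10-point, 1:3 dilutions) was added about 2.5 min before an EC20 glutamate, then EC80 glutamate 2 min later. Ca2+ fluorescence read at 470/540 nm. Four-parameter logistic fit.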

[19] = biological target: Metabotropic glutamate receptor 4 (Rattus norvegicus, UniProt P31423); experiment: Positive allosteric modulator activity at rat mGlu4 receptor by thallium flux assay
[20] = biological target: Metabotropic glutamate receptor 4 (Rattus norvegicus) (UniProt P31423); experiment: Positive allosteric modulator activity at rat mGlu4 receptor by thallium flux assay at 30 uM relative to glutamate
[21] = biological target: T2, Metabotropic glutamate receptor 4; experiment: Positive allosteric modulator activity at human mGlu4 receptor expressed in CHO cells expressing Gqi5 by calcium mobilization assay
[22] = biological target: Metabotropic glutamate receptor 4 (Rattus norvegicus) (UniProt P31423); experiment: Positive allosteric modulation of rat mGlu4 receptor assessed as potentiation of glutamate-induced thallium flux relative to (-)-PHCCC; parameters: concentration or dose not given beside the values
[23] = system: Nucleic Acid; experiment: Ratio of drug level in brain to plasma in ip dosed rat; type: ADME, organism-based

Metabotropic glutamate receptor 4 (Rattus norvegicus), sequence (P31423 whole entry): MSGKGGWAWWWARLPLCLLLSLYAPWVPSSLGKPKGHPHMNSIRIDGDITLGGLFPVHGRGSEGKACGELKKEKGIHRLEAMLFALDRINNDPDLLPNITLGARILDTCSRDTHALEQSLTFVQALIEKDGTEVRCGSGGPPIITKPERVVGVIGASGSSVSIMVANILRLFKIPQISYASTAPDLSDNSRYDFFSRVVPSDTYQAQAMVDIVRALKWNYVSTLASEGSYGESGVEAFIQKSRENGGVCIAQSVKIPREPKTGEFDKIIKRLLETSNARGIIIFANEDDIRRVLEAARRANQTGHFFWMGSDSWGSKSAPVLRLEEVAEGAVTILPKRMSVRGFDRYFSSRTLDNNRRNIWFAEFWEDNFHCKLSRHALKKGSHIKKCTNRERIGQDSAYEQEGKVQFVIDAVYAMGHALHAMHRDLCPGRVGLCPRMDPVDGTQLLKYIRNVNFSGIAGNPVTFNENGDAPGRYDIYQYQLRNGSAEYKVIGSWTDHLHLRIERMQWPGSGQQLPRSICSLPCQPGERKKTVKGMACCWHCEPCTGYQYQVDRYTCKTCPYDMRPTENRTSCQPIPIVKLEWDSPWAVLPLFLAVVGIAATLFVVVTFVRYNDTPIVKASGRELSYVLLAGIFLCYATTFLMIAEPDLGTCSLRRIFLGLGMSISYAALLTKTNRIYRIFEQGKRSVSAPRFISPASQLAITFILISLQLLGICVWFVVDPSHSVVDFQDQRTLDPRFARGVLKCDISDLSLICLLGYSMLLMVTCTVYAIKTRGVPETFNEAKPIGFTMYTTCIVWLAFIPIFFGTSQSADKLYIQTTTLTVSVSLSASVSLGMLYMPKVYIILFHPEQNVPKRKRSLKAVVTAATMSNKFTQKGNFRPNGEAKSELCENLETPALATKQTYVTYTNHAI
Cytochrome P450 3A4, sequence (P08684 whole entry): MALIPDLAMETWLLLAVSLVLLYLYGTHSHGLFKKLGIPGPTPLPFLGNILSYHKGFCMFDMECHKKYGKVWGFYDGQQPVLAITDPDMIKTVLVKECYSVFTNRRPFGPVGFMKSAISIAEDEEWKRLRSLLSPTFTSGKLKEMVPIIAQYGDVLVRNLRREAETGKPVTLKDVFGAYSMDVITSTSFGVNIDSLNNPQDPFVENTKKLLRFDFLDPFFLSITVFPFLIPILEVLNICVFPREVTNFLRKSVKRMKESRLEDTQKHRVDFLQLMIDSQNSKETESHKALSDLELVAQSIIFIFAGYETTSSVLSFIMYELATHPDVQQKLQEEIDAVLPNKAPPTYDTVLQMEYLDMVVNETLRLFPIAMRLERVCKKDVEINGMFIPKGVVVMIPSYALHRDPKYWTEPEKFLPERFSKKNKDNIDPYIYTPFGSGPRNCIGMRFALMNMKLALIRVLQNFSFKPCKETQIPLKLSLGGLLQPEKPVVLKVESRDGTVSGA
Cytochrome P450 2D6, sequence (P10635 whole entry): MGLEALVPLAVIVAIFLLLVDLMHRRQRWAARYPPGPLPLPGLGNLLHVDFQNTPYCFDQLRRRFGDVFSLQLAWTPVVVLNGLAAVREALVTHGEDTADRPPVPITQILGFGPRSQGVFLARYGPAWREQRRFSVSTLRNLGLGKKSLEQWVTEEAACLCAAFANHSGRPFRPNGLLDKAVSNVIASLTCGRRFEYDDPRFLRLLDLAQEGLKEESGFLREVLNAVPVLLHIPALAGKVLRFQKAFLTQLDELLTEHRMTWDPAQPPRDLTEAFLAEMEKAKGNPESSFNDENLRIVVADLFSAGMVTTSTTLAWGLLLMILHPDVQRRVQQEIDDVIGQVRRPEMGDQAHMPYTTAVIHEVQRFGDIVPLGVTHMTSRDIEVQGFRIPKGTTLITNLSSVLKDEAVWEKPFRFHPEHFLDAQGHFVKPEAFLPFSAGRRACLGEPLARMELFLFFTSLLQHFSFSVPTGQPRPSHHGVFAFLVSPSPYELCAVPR
T2 sequence (Q14833 whole entry): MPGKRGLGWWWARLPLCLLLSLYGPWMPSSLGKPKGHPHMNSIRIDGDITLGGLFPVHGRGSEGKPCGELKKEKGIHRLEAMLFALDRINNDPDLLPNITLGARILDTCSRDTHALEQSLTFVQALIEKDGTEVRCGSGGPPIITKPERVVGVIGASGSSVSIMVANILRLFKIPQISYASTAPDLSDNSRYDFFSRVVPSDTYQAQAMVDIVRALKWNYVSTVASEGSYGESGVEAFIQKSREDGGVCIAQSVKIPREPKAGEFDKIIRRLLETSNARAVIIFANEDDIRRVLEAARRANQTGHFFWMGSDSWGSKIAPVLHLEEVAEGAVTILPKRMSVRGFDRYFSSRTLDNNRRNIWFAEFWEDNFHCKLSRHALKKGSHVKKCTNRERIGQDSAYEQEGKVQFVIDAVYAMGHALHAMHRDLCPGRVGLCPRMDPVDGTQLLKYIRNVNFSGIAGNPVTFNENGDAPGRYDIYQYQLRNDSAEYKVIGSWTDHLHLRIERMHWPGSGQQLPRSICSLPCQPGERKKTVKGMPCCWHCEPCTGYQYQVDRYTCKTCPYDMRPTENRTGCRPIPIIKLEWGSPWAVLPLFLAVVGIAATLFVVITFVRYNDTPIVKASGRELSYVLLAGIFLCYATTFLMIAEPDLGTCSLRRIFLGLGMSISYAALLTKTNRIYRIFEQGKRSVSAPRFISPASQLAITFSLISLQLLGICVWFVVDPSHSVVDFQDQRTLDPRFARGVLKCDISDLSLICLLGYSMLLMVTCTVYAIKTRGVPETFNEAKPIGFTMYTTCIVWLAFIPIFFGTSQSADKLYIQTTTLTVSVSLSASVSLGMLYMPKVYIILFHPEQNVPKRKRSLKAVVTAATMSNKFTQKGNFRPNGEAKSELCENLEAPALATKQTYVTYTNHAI
Cytochrome P450 2C9, sequence (P11712 whole entry): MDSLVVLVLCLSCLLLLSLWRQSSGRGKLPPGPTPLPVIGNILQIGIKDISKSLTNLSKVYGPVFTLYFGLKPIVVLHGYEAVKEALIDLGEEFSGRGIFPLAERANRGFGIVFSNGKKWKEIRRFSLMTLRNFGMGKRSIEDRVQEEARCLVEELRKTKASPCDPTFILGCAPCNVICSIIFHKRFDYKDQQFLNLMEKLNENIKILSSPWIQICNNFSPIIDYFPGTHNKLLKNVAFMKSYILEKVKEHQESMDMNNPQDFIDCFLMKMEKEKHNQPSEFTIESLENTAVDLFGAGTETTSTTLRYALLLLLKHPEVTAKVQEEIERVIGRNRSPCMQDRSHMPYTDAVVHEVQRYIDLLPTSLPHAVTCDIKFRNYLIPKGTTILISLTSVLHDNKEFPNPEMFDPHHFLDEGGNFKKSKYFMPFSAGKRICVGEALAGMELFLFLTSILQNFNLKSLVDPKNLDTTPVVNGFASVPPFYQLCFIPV
Metabotropic glutamate receptor 4 (Rattus norvegicus, UniProt P31423), sequence (P31423 whole entry): as the sequence (P31423 whole entry) above
Cytochrome P450 2C19, sequence (P33261 whole entry): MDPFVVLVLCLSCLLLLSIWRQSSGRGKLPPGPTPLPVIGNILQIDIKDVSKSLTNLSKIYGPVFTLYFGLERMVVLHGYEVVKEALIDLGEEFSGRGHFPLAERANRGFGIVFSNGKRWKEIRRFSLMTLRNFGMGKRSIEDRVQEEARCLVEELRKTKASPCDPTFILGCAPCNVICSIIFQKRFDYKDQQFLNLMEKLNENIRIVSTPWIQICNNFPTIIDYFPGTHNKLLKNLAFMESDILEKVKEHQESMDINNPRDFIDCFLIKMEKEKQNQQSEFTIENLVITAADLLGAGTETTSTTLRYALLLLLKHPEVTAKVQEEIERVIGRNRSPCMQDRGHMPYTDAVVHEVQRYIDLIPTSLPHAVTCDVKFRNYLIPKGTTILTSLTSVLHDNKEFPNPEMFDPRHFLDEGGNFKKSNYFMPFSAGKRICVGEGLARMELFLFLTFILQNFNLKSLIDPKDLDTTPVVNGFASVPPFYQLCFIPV

Cl.O=C(Nc1ccc(N2C(=O)CC3(CCCCC3)C2=O)c(Cl)c1)c1ccccn1
F [1]: 24.6%
AUC [2]: 346 ng·h/mL
Vdss [3]: 5.5 L/kg
AUC [4]: 813 ng·h/mL
Cmax [5]: 18.3 ng/mL
t1/2 [6]: 1.56 h

O=C(Nc1ccc(N2C(=O)CC(c3ccccc3)C2=O)c(Cl)c1)c1ccccn1 (racemic)
IC50 [7]: > 30 µM
CLint scaled at 1 µM [8]: 32.6 mL/min/kg
Fu [9]: 0.02%
Fu [10]: 1.4%
Fu [11]: 0.17%
CLint scaled [12]: 19.9 mL/min/kg
IC50 [13]: 17.6 µM
IC50 [14]: > 30 µM
IC50 [15]: 8.7 µM
IC50 [16]: 8.9 µM

Cc1cc(C)n(-c2cc(NC(=O)CN3CCN(C)CC3)nc(-c3ccco3)n2)n1
Activity [17]: Active

O=C(Nc1ccc(N2S(=O)(=O)c3ccccc3S2(=O)=O)cc1)c1ccccn1
Activity [18]: 99.7%
IC50 [7]: > 30 µM
EC50 [19]: 0.165 µM
fold change (FC) [20]: 5.2
EC50 [21]: 0.136 µM
Fu [11]: 3.8%
IC50 [14]: > 30 µM
IC50 [15]: > 30 µM
IC50 [16]: > 30 µM
Activity [22]: 124%
BPR [23]: 0.085
